Assay outcomes from PubChem.
AI-2 QS modul – modulates the Vibrio harveyi AI-2 quorum sensing system | Vibrio harveyi JMH597 AI-2 luminescence/OD600 ratio, 9 h; hits give low values; strain lacks LuxN and CqsS sensors; 0 = neutral-control median | activity change, % at 7.5 µM | actives 0.4% (n = 300,000) | AID 2094; in the data active means activity change below about -75%, passing the limit was not always enough; inconclusive means no clear call, values can overlap the other calls;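 further: luminescence divided by OD600 gain over 9 h not by final OD600 alone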
pCIP destab – p/CIP protein destabilization | F442A p/CIP-EGFP cells, EGFP fluorescence, 16 h | decrease of EGFP signal, % at 10 µM | actives 0.01% (n = 290,000);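 active means EGFP signal decrease of at least 30% at 10 µM or well 3 SD below plate mean, unless failing retest; inactive means the rest, including hits failing retest or dose response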
PP1 counter – blocks human PP1-alpha phosphatase, a PP5 counter-screen. P62136. purified PP1alpha, OMFP fluorescence. inhibition, % at 6.7 µM. actives 0.9% (n = 320,000);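 active means inhibition above the mean inhibition of all tested compounds plus 3 SD, computed separately for each screening campaign, cut at about 15% in these data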
Target sequence (P62136 whole entry, looked up): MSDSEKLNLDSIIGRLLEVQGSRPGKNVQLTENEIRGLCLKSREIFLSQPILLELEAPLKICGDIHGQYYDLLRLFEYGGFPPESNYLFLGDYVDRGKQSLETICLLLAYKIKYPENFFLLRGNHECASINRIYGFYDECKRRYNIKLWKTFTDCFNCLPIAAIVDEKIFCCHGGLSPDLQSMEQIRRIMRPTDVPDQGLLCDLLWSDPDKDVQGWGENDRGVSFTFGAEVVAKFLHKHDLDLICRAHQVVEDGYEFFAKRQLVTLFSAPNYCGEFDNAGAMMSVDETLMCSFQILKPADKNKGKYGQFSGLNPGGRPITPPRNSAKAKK
UBC13 polyUb – inhibitors of human UBC13 polyubiquitin chain formation | AID 485273 | P61088 | TR-FRET | actives 0.47% (n = 330,000) | inhibition, % at 20 µM; in the data active means inhibition above about 45%, passing the limit was not always enough; inconclusive means no clear call, values can overlap the other calls
Target sequence (P61088 whole entry, looked up): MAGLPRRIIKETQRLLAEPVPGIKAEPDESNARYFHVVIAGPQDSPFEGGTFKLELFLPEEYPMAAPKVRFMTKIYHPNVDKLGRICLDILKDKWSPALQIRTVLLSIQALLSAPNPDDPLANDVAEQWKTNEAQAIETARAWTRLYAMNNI
T cruzi repl – T. cruzi replication inhibition. T. cruzi beta-gal in NIH3T3, luminescence, 90 h. inhibition, % (no concentration beside the values). actives 1.4% (n = 300,000);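 active means mean inhibition across valid replicates above about 55%, limit read from the data; inconclusive means mean below that limit but half or more replicates reach it; inactive means mean below it, under half of replicates reach it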;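 further: signal also drops with host cell toxicity which is not excluded here; higher percent means less beta-gal luminescence so fewer parasites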
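Assay system: NIH/3T3 fibroblasts plus reporter T. cruzi. Amount: NIH/3T3 cells, 5,000 per well. Buffer or medium: DMEM, 2% fetal bovine serum. Doses: compound pinned at 50 nL/well, DMSO. Schedule: ≥90 h infection period, 3 h prior cell attachment. Signal: luminescent β-galactosidase signal after 60 min lysis. Read-out: parasite load inhibition, %.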
JMH597 growth rt – retest Vibrio harveyi JMH597 growth inhibition; shares compounds with AI-2 QS modul; growth inhibition, % at 7.5 µM; AID 2726; OD600 absorbance, 9 h; lacks LuxN and CqsS sensors; actives 1% (n = 750);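 active means every replicate shows growth inhibition above 50%; inconclusive means at least half, but not all, replicates pass that cutoff; inactive means fewer than half of replicates pass it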
BB721 lum counter – retest counter-screen: luminescence loss in constitutive-on quorum sensing strain BB721; Vibrio harveyi BB721 luminescence, 9 h; shares compounds with AI-2 QS modul; inhibition, % at 7.5 µM; AID 2727; actives 95% (n = 750);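 active means inhibition above about 80% in every replicate, not just on average, limit read from the data; inconclusive means at least half of replicates past the limit, but not all; inactive means fewer than half of replicates past the limit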
BB721 growth rt – retest: blocks Vibrio harveyi BB721 growth; shares compounds with AI-2 QS modul; OD600 absorbance, 9 h; growth inhibition, % at 7.5 µM; actives 3% (n = 750);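 active means every replicate shows growth inhibition above 50%; inconclusive means at least half but not all replicates above 50% inhibition; inactive means under half of replicates above 50% inhibition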
JMH597 AI-2 mod – Vibrio harveyi AI-2 signaling luminescence modulation – JMH597 strain, confirmation. AID 2736. inhibition, % at 7.5 µM. Vibrio harveyi JMH597 AI-2 quorum sensing luminescence, 9 h; luxN and CqsS knockout, AI-2 only. shares compounds with AI-2 QS modul. actives 97% (n = 750);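 active means every replicate shows more than 75% inhibition of signal versus neutral control wells; inconclusive means half to three quarters of replicates exceed 75% inhibition; inactive means fewer than half of replicates exceed 75% inhibition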
Hits are given with their value; - = inactive; ? = inconclusive; . = no result shown. Compounds with a hit are over-represented: about 2.8% of the library has one in this group of screens.

SMILES | AI-2 QS modul | pCIP destab | PP1 counter | UBC13 polyUb | T cruzi repl | JMH597 growth rt | BB721 lum counter | BB721 growth rt | JMH597 AI-2 mod
O=C(Nc1ccc(S(=O)(=O)N2CCCC2)cc1)Nc1ccc(F)cc1F | -96 | - | - | - | - | - | 98 | - | 99
O=C(CCCC(=O)N(CC(=O)NC1CCCCC1)c1ccccc1F)Nc1ccccn1 | - | - | - | - | - | . | . | . | .
Nc1nc(NCc2ccccc2)nc(-c2ccccc2)n1 | -82 | - | - | - | - | - | 87 | - | 92
COc1ccc2nc3sc(C(=O)NCCCN4CCc5ccccc5C4)cc3cc2c1 | - | - | - | - | - | . | . | . | .
Nc1nc(-c2ccc(Oc3ccccc3)cc2)cs1 | -95 | - | - | - | - | - | 96 | - | 98
O=C(Cc1ccccc1[N+](=O)[O-])Nc1ccc(S(=O)(=O)N2CCCC2)cc1 | ? | - | - | - | - | - | 93 | - | 94
CN1CCN(S(=O)(=O)c2ccc(Oc3ccc(Br)cc3F)nc2)CC1 | -84 | . | - | - | - | - | 82 | - | 99
Fc1ccc(OCc2cc(-c3ccccc3)no2)cc1 | -95 | - | - | - | - | - | 98 | - | 98
Cc1ccc(NC(=O)CCOc2ccccc2C)cc1C | -78 | - | - | - | - | - | 92 | - | 93
CN(Cc1nccs1)C(=O)c1cc(COc2cccc3cnccc23)on1 | -94 | - | - | - | - | - | 97 | - | 99
Cc1ccc(NC(=O)Cn2nc(C)c3ccccc3c2=O)cc1 | -85 | - | - | - | . | - | 97 | - | 98
O=C(NCC(c1cccs1)N1CCOCC1)c1ccc(Cl)nc1 (stereo unspecified) | . | . | - | - | . | . | . | . | .
CCc1ccc(NC(=O)COc2ccc(Br)cn2)cc1 | -84 | - | - | - | - | - | 95 | - | 96
O=C(Nc1nc(-c2ccccc2)cs1)Nc1ccc(F)cc1F | - | - | - | - | - | . | . | . | .
Cc1cc(C(=O)Nn2cnc3ccccc3c2=O)ccc1[N+](=O)[O-] | -86 | - | - | - | - | - | 95 | - | 97
O=C(O)c1ccc(N/N=C/C=C/c2ccccc2[N+](=O)[O-])cc1 | - | - | - | - | - | . | . | . | .
COc1cc(C(=O)N/N=C(\C)c2ccccn2)cc(OC)c1OC | - | - | - | - | - | . | . | . | .
Cc1cccc(OCc2cc(-c3ccccc3)no2)c1C | -96 | - | - | - | - | - | 99 | - | 99
COc1ccc(CNC(=O)Nc2ccccc2)cc1 | -88 | - | - | - | - | - | 95 | - | 96
CCc1nn(CC(=O)Nc2ccc(Br)c(C)c2)c(=N)s1 | -95 | - | - | - | - | - | 99 | - | 99
Cc1ccccc1OCCC(=O)Nc1ccc(F)c(Cl)c1 | -93 | - | - | - | - | - | 97 | - | 98
CC(=O)Cc1nsc(NC(=O)c2ccc(Br)o2)n1 | - | - | - | - | - | . | . | . | .
CC(C)c1ccc(NC(=O)COc2nncc3ccccc23)cc1 | -96 | - | - | - | - | - | 99 | ? | 100
Oc1ccc(/C=N/Nc2cc(N3CCCC3)nc(N3CCCC3)n2)cc1 | - | - | - | - | - | . | . | . | .
COc1ccc(CNC(=O)Nc2cccc(C)c2)cc1 | -92 | - | - | - | - | - | 97 | - | 98
SMILES | AI-2 QS modul | pCIP destab | PP1 counter | UBC13 polyUb | T cruzi repl | JMH597 growth rt | BB721 lum counter | BB721 growth rt | JMH597 AI-2 mod
COc1ccc(/C(C)=N/N=C(N)N)c(OC)c1 | - | - | - | - | - | . | . | . | .
O=C(NNC(=O)c1cc(Br)c(Br)s1)c1ccncc1 | . | . | - | - | . | . | . | . | .
O=C(c1ccccc1)c1nn(-c2ccccc2)c2nnc(Cc3ccccc3)c(=O)n12 | - | - | - | - | - | . | . | . | .
COc1cccc(C(O)c2cnc(C(C)C)n2C)c1 (stereo unspecified) | - | - | - | - | - | . | . | . | .
O=C(CSC1=NNC(c2ccccn2)S1)Nc1ccc(C(F)(F)F)cc1 (stereo unspecified) | - | - | - | - | - | . | . | . | .
Cc1ccccc1C(=O)OCc1nnc(-c2ccc(Cl)cc2)o1 | ? | - | - | - | - | - | 91 | - | 93
Cc1nnc(NC(=O)c2ccc(S(=O)(=O)N3CC(C)OC(C)C3)cc2)o1 (stereo unspecified) | - | - | - | - | - | . | . | . | .
COc1ccc(CNC(=S)Nc2ccc(F)c(Cl)c2)cc1 | -84 | - | - | - | - | - | 92 | - | 92
C=CCn1c(CCNC(=O)c2ccc(Cl)c(Cl)c2)nnc1SCCOc1ccc(OC)cc1 | -84 | - | - | - | - | - | 90 | - | 94
Oc1ccc(Cl)cc1CNc1nccs1 | -79 | - | - | - | - | - | 92 | - | 92
NNC(=O)C1SCCN1S(=O)(=O)c1ccc(Cl)cc1 (stereo unspecified) | - | . | - | - | - | . | . | . | .
COc1ccc(-c2noc(N3CCC(C(=O)Nc4ccccc4OC)CC3)n2)cc1 | - | - | - | - | - | . | . | . | .
COc1ccc(-n2nc(C(=O)NCC(=O)N3CCC(C(N)=O)CC3)c3ccccc3c2=O)cc1 | . | - | - | - | - | . | . | . | .
COc1ccc(-c2nnc(C(C)Nc3cccc(C(=O)NC4CC4)c3)o2)cc1 (stereo unspecified) | . | . | . | - | . | . | . | . | .
Cc1ccc(CNc2oc(-c3cccs3)nc2C#N)cc1 | -94 | - | - | - | - | - | 97 | ? | 98
CC(C)(C)C(=O)N1CCN(c2ccnc3cc(Cl)ccc23)CC1 | - | - | - | - | - | . | . | . | .
O=C(c1ccco1)N1CCCC(c2nc3c(nnn3Cc3ccc(F)cc3)c(=O)[nH]2)C1 (stereo unspecified) | - | - | - | - | - | . | . | . | .
CCOC(=O)CC1CCCCN1C(=O)c1cc(COc2cccc3cnccc23)on1 (stereo unspecified) | -86 | - | - | - | - | - | 88 | - | 93
Cc1ccc(O)c(/C=N/NC(=O)Cc2ccc(Cl)cc2)c1 | -93 | - | - | - | - | - | 99 | - | 99
CCc1ccc(OCC(=O)Nc2ccncc2)c(Br)c1 | -81 | - | - | - | - | - | ? | - | 100
CC(=O)c1cccc(S(=O)(=O)N2CCC(C(=O)O)(c3ccccc3)CC2)c1 | - | - | - | - | - | . | . | . | .
Cc1ccc(S(=O)(=O)NN2C(=O)/C(=C/c3cccn3C)SC2=S)cc1 | . | - | - | . | . | . | . | . | .
COc1ccc(-c2cc(CS(=O)(=O)c3ccccc3)on2)cc1 | - | - | - | - | - | . | . | . | .
CCOC(=O)N1CCC(c2cc(=O)n3[nH]c(-c4ccccc4)cc3n2)CC1 | - | - | - | - | - | . | . | . | .
CCN(c1ccccc1)S(=O)(=O)c1ccc(C(=O)N(CCCN(C)C)c2nc3c(C)cccc3s2)cc1 | - | - | - | - | - | . | . | . | .
O=C(CCCn1nnc(-c2cccnc2)n1)c1ccc(F)cc1 | -80 | - | - | - | - | - | 92 | - | 95
CCc1ccc(CCC(=O)Nc2ccc(Cl)cc2)o1 | -89 | - | - | - | - | - | 96 | - | 98
O=C(Nc1c(O)c2ccccc2[nH]c1=O)c1ccco1 | - | - | - | - | - | . | . | . | .
CCCCn1c2ccc(C)cc2c2nnc(SCCN3CCCCC3)nc21 | - | - | . | - | - | . | . | . | .
